Assay outcomes as filed in PubChem BioAssay.
UCH37 inh = human UCH37 deubiquitinating enzyme inhibition; purified proteasome/UCH37, Ub-AMC cleavage fluorescence; hit rate 0.33% among 330,000; inhibition, % (test concentration not listed);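 active = mean inhibition over replicate wells above about 20%, limit read from the data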;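 note: 0% = compound-free wells with enzyme and 100% = wells lacking proteasome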
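Signal – fluorescence, ex 355 nm, em 460 nm · System – Proteasome-bound UCH37 · Input – 0.15 nM proteasome as dispensed · Timing – 30 min preincubation with enzyme, 25 min cleavage at room temperature · Read-out basis – percent inhibition of cleavage signal versus uninhibited and no-proteasome wells · Medium – Tris-HCl pH 7.4 with ATP-MgCl2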
PLC-beta3 inh = inhibitors of human phospholipase C beta3; Q01970; Purified PLC-beta3, fluorogenic substrate, fluorescence; inhibition, % at 12.2 µM; hit rate 0.18% among 370,000; AID 720704;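 note: 0% = median of compound wells on plate and 100% = full blocker control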
Target sequence (Q01970 whole entry, looked up): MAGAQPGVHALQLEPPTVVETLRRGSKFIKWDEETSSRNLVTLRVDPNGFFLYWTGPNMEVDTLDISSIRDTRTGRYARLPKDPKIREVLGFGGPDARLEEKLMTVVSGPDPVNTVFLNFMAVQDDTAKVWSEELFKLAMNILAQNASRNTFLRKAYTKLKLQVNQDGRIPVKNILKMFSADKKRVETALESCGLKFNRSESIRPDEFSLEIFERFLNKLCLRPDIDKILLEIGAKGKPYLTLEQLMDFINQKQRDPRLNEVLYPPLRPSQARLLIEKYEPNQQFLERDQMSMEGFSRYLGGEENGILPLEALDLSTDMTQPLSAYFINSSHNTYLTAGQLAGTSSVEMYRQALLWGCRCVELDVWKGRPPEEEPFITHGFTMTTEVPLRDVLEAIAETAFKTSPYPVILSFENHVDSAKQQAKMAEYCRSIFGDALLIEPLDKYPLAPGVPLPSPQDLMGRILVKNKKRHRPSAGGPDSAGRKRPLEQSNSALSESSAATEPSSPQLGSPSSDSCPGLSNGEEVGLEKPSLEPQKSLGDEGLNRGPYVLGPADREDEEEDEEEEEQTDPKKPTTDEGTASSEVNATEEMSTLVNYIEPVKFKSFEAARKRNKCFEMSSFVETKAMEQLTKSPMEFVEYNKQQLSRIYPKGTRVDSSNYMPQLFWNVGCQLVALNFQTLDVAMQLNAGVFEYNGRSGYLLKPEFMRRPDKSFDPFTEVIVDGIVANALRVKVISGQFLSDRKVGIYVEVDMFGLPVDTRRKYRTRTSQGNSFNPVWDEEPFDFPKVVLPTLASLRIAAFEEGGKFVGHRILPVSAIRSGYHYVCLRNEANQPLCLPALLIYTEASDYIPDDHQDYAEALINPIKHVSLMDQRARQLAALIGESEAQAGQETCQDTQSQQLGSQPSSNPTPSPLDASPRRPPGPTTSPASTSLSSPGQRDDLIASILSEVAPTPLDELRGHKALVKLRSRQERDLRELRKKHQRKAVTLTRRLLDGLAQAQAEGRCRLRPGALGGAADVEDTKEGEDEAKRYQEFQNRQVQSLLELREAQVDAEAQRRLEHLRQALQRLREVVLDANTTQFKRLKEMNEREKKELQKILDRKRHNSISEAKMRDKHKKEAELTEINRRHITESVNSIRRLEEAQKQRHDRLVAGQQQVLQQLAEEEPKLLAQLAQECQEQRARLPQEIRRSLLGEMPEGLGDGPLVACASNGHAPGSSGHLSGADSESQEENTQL
PLCg1 inh = blocks human PLC-gamma1 enzyme activity; P19174; purified PLC-gamma1, fluorogenic substrate, fluorescence; inhibition, % at 12.2 µM; hit rate 0.84% among 370,000; in the data active = inhibition above about 9.5%
Rpn11 inh = Rpn11 (human) deubiquitinase inhibition; O00487; human 26S proteasome, Ub4-pepOG fluorescence polarization; 20S core pre-blocked with epoxomicin; inhibition, % at 20 µM; hit rate 0.59% among 360,000; AID 588493;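 active = inhibition at 20 µM, scaled to each plate's controls, above about 33%, limit read from the data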
PLCg1 ctr = PLC-gamma1 inhibition, counter-screen for PLC-beta3 hits | AID 743258 | hit rate 3.1% among 3,300 | inhibition, % at 12.3 µM | purified PLC-gamma1, fluorogenic substrate, fluorescence | shares compounds with PLCg1 inh; in the data active = inhibition above about 9.5%
PLCb3 confirm = human PLC-beta3 inhibition, confirmation. shares compounds with PLCg1 inh. purified PLC-beta3, fluorogenic substrate fluorescence. inhibition, % at 12.3 µM. hit rate 1% among 3,300. AID 743261
* = called active by the depositor; / = no result given. In the library only some 1.7% were active in any assay of this set; here they are far more common. Cut-off read from the data, not from the text of the source, unless noted: active = inhibition above about 11%; inactive = the rest.

SMILES | UCH37 inh | PLC-beta3 inh | PLCg1 inh | Rpn11 inh | PLCg1 ctr | PLCb3 confirm
Cc1ccc(OC(C)C(=O)N(Cc2cccs2)C2CCS(=O)(=O)C2)cc1C (stereo not drawn) | 3 | -2 | 9.8* | -3 | 0 | 2
CCc1ccc(S(=O)(=O)/N=C2/C=C(Sc3ncn[nH]3)C(=O)c3ccccc32)cc1 | / | / | / | 16 | / | /
CC(C)C[C@H](NC1(C(=O)NCCc2c[nH]c3ccccc23)CCC1)C(=O)NCCCc1ccccc1 | / | 7 | 13* | / | -7 | -4
CC(=O)Nc1ccc(S(=O)(=O)N/N=C/c2ccc(C)s2)cc1 | / | 12* | 4 | 0 | -4 | 1
CN1CCN(C=NC2=C(C#N)C(c3ccccc3)C3=C(CC(C)(C)CC3=O)O2)CC1 (stereo not drawn) | 6 | / | / | / | / | /
Cc1cc(C)nc(NCC(O)COc2ccccc2C)n1 (stereo not drawn) | 5 | 9 | 12* | 1 | -4 | -2
CCOC(=O)N(NC(=O)C(O)(c1ccccc1)c1ccccc1)c1ccccc1 | 0 | 8 | 14* | -3 | -1 | 4
Cc1ccc(F)cc1NC(=S)NCCc1ccccc1 | 2 | 3 | 11* | 5 | -2 | -1
Cc1ccc(C(=O)NNC(=O)c2ccccc2OCc2c(C)noc2C)cc1 | 0 | 2 | -1 | -3 | / | /
COc1ccccc1/C=C1/C(=O)N(c2ccccc2)N=C1C | / | 0 | 28* | -7 | -7 | -3
COC[C@H]1CCCN1c1ccc2c(c1)O[C@@H](COCc1ccccc1)CN([C@H](C)c1ccccc1)S2(=O)=O | / | -4 | 10* | / | -3 | -2
CC(C)CNC(=O)C1CCN(Cc2ccc(OCc3ccccc3)cc2)CC1 | 1 | 1 | 12* | 0 | -7 | 2
CS(=O)(=O)N(CCc1ccccc1)CC(=O)N1CCCCCC1 | / | 13* | 2 | 1 | -7 | -3
O=C1C(Nc2ccc(O)cc2)=C/C(=N/S(=O)(=O)c2cccs2)c2ccccc21 | / | 7 | 20* | -5 | 29* | 11*
Cc1ccc(C(NC(=O)N2CCOCC2)C(Cl)Cl)cc1F (stereo not drawn) | 3 | -1 | -2 | -3 | / | /
CC(=NNC(=S)NCc1ccccc1)c1cccs1 | 3 | / | / | / | / | /
COc1ccc(-c2ccc(C)cc2)cc1[C@H]1[C@H]2C=CC[C@@H](C)[C@@H]2C(=O)N1Cc1ccccc1 | -1 | 11* | 5 | 1 | -6 | -3
Cc1cc([N+](=O)[O-])nn1CCCC(=O)Nc1cc(Oc2ccccc2)cc([N+](=O)[O-])c1 | 5 | 3 | 5 | -5 | / | /
COc1ccc(C(C)=Nn2cnnc2)cc1 | -2 | / | / | / | / | /
C=CC[C@@H](CC(=O)N[C@@H](CO)Cc1ccccc1)C(=O)N[C@H](COC(=O)[C@@H](CC=C)CC(=O)OC(C)(C)C)Cc1ccccc1 | 1 | -1 | 2 | 1 | / | /
Cc1ccc(SCCNC(=O)C(C)C)cc1 | 3 | 5 | 9.7* | 1 | -12 | -2
O=C(CN(Cc1ccco1)S(=O)(=O)c1ccccc1)NN=Cc1ccccc1C(=O)O | 5 | / | / | / | / | /
O=C(NN=Cc1cc([N+](=O)[O-])ccc1O)c1cccc(NC(=O)c2cccc(Cl)c2)c1 | 5 | / | / | / | / | /
O=C(NC1CCC1)C1CCC(=O)N(Cc2cccc(F)c2)C1 (stereo not drawn) | 2 | -2 | 10* | -1 | 1 | 1
Cc1nn(Cc2cccc(C(=O)NC34CC5CC(CC(C5)C3)C4)c2)c(C)c1Br | 0 | 1 | 3 | 14 | / | /
SMILES | UCH37 inh | PLC-beta3 inh | PLCg1 inh | Rpn11 inh | PLCg1 ctr | PLCb3 confirm
COc1cc(C=NNS(=O)(=O)c2ccc3ccccc3c2)ccc1OCc1ccc(C(=O)O)cc1 | 4 | / | / | / | / | /
OC(CN1CCCCC1)CN1CCCCC1 | 5 | -95 | 11* | -1 | -3 | 0
O=C(Oc1cccc(N2C(=O)CCC2=O)c1)C1CC(=O)N(c2ccc(Br)cc2)C1 (stereo not drawn) | 2 | 11* | 7 | 0 | -3 | 3
Cc1sc2nc(C3CC3)nc(NCCNS(=O)(=O)c3ccccc3)c2c1C | 0 | 6 | 9.6* | -21 | -2 | 0
CCN(CC)S(=O)(=O)c1ccc(N=Nc2c(C)[nH]n(C(N)=S)c2=O)cc1 | 12 | 8 | 10* | -6 | 0 | 2
C(=NNc1nc(N2CCCCCC2)nc(N2CCCCCC2)n1)c1ccccc1 | 4 | / | / | / | / | /
